From publication PMC2919362 (Chemical biology & drug design, 2010)
Where no end group is shown, it is not given here. The star is where a group is joined. 5FAM = O=C1OC2(c3ccc(O)cc3Oc3cc(O)ccc32)c2ccc(C(=O)*)cc21; Farnesyl = CC(C)=CCC/C(C)=C/CC/C(C)=C/C*

Experiments:
D1TNC1 astrocytes [1] = assay: Flow cytometry of peptide uptake in D1TNC1 astrocytes; assay type: cell-based, rat; conditions: 1 μM, 2 h, 37°C, trypsinized 15 min, triplicate (Figure 6)
PC-12 cells [2] = assay: Flow cytometry of peptide uptake in PC-12 cells; assay type: cell-based, rat; conditions: 1 μM, 2 h, 37°C, trypsinized 15 min, triplicate (Figure 6)
NIH/3T3 fibroblast cells = assay: CLSM of peptide uptake in live NIH/3T3 fibroblasts; assay type: cell-based, Swiss mouse; conditions: 1 μM, 2 h, live cells (Figure 4B)
Procedure, shortened: (§1)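 Live-cell confocal imaging. Cells were seeded at 7.8 × 10^3 cells/cm2 and grown to about 50% confluency (about 24 h), then washed twice with PBS. Peptide (5-Fam labelled) was incubated in serum-free DMEM at 37°C, 5.0% CO2. Nuclei were stained with Hoechst 34580 (1 μg/mL final, last 20 min) and membranes with WGA–Alexa Fluor 594 (5 μg/mL final, last 10 min). Cells were then washed twice and imaged with a 60X objective; emission was read at 520/450/620 nm.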

D1TNC1 astrocytes [3] = assay: CLSM of peptide uptake in live D1TNC1 astrocytes; assay type: cell-based, rat; conditions: 1 μM, 2 h, live cells (Figure 4C)
Procedure, shortened: as §1

COS-1 cells = assay: CLSM of peptide uptake in live COS-1 cells; assay type: cell-based, African green monkey; conditions: 1 μM, 2 h, live cells (Figure 4A)
Procedure, shortened: as §1

PC-12 cells [4] = assay: CLSM of peptide uptake in PC-12 differentiated neurons; assay type: cell-based, rat; conditions: 1 μM, 2 h, live cells (Figure 4D)
Procedure, shortened: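 Neuronal differentiation and imaging. PC-12 cells were seeded at 3.9 × 10^3 cells/cm2 on poly-lysine plates and grown for 24 h. They were serum-starved for 24 h in F12K + 1% HS, then differentiated with 100 ng/mL β-NGF in the same medium for 6–8 days, refreshed every 2 days. Labelled peptide was incubated in F12K + 1% HS at 37°C, 5.0% CO2, with Hoechst 34580 and WGA–Alexa Fluor 594 counterstains. Live cells were imaged by confocal microscopy (60X).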

Row | Substance | entry into astrocytes compared with HeLa cells (flow cytometry) (D1TNC1 astrocytes [1]) | entry into PC12 cells compared with HeLa cells (flow cytometry) (PC-12 cells [2]) | uptake in NIH/3T3 fibroblast cells (CLSM) (NIH/3T3 fibroblast cells) | uptake in D1TNC1 astrocytes (CLSM) (D1TNC1 astrocytes [3]) | uptake in COS-1 cells (CLSM) (COS-1 cells) | uptake in PC-12 cells (CLSM) (PC-12 cells [4])
1 | 5-Fam-KKSRRC(S-decyl)VLS [5b] | efficiency comparable to that observed with HeLa cells | efficiency comparable to that observed with HeLa cells | – | – | – | –
2 | 5FAM-KKSRRC(Farnesyl)VLS [4b] | – | – | moderate uptake | significant uptake | moderate uptake | significant uptake
